Assay outcomes deposited in PubChem BioAssay by NMMLSC.
The list is not random: actives were taken first. Their share in the collection is about 2.3%.
MEKK3 PB1 HTS = modulators of MEKK3-MEK5 PB1 binding, primary screen, biochemical, wildtype MEKK3, multiplex bead flow cytometry, Alexa488-MEK5; Mitogen-activated protein kinase kinase kinase 3 (Homo sapiens), Q99759; bead-based flow cytometry, Alexa488-MEK5 binding to MEKK3; actives lie on both sides; 0 = blocked by unlabeled MEK5, 100 = vehicle; binding response (% of control), % at 10 µM; actives 1.4% (n = 290,000);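 active = binding response more than 3 SD above or below the average of its plate-row segment, actives on both sides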;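 note: Alexa488 bead fluorescence after subtracting the streptavidin-only scavenger bead signal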
Target sequence (Q99759 whole entry, looked up): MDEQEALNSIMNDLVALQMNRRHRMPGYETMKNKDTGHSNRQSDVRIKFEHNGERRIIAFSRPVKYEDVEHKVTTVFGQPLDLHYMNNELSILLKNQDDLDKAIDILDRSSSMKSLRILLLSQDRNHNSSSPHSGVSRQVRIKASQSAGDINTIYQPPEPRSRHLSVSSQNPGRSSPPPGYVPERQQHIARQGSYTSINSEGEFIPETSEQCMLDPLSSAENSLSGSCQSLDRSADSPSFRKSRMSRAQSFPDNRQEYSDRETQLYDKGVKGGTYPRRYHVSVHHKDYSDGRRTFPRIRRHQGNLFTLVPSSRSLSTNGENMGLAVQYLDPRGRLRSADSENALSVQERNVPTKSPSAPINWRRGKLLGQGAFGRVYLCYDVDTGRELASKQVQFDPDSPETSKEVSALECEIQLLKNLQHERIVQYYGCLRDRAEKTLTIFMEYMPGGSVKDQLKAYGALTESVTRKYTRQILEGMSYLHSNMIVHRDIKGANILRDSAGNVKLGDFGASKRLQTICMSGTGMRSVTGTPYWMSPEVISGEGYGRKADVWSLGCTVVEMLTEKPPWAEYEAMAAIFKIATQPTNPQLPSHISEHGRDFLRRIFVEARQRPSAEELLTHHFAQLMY
ABCB1 inh = ABCB1 efflux pump inhibitors, primary screen, cell-based, multiplex, flow cytometry, ABCG2 counter-screen; ATP-dependent translocase ABCB1 (Homo sapiens), P08183; CCRF-Adr cells, JC-1 efflux; inhibition, % at 6.6 µM; actives 0.067% (n = 190,000); in the data active = inhibition above about 40%;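 note: 0% = vehicle and 100% = reference inhibitor; higher value means more JC-1 retained so stronger ABCB1 efflux block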
ABCG2 inh = ABCG2 efflux pump inhibitors, primary screen, multiplex with ABCB1, IgMXP3 cells, flow cytometry; JC-1 efflux; inhibition, % at 6.6 µM; actives 0.1% (n = 190,000); AID 1325, 2008;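 active = inhibition above 80%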;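 note: 0% = DMSO and 100% = nicardipine control wells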
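Test system: IgMXP3 cells (ABCG2) mixed with DDAO far-red-labelled CCRF-Adr cells (ABCB1). Reagent: JC-1 transporter substrate. Compound dosing: single test compound dose, 6.6 µM final. Times: 10 min compound exposure, 25 °C. Detection: flow cytometry of retained JC-1 fluorescence. Read-out basis: efflux inhibition in percent versus controls. Controls: nicardipine and DMSO wells.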
MEKK2mut PB1 HTS = MEK5 binding signal on mutant MEKK2 PB1, primary screen, biochemical, multiplex bead flow cytometry, Alexa488-MEK5; Alexa488-MEK5 binding to MEKK2 mutant; percent response, % at 10 µM; actives 0.35% (n = 290,000); AID 1530, 2009; in the data active = percent response above about 24%, passing the limit was not always enough
MEKK2 WT-MEK5 = modulators of MEK5 binding to wildtype MEKK2, primary screen, biochemical, multiplex bead flow cytometry, Alexa488-MEK5 | binding response (% of control), % at 10 µM | actives 1.1% (n = 290,000) | Alexa488-MEK5 binding to MEKK2 WT; actives lie on both sides | Mitogen-activated protein kinase kinase kinase 2 (Homo sapiens), Q9Y2U5; in the data active = binding response below about 67% or above about 130%
ABCB1 confirm = ABCB1 efflux pump inhibitors, confirmation, cell-based, single point, ABCG2 counter-screen | inhibition, % at 6.6 µM | actives 7% (n = 270) | CCRF-Adr cells, JC-1 efflux, flow cytometry | shares compounds with ABCG2 inh;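 active = inhibition of pump activity above 50%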;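 note: 0% = DMSO and 100% = nicardipine full pump inhibition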
ABCG2 single pt = ABCG2 efflux pump inhibitors, confirmation, single point, IgMXP3 cells, ABCB1 counter-screen paired; JC-1 efflux, flow cytometry; shares compounds with ABCG2 inh; inhibition, % at 6.6 µM; actives 6% (n = 270); AID 1453, 2008;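 active = inhibition above 50%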;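 note: 0% = DMSO wells and 100% = nicardipine pump inhibitor wells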
IgMXP3 fluor = compound autofluorescence in ABCG2-expressing IgMXP3 cells, confirmation, artefact control for ABC transporter inhibitor project, cell-based, 488/530 nm, flow cytometry. shares compounds with ABCG2 inh. compound autofluorescence 488/530 nm; stronger effect = higher value. fluorescence at 6.6 µM. actives 30% (n = 270). AID 1480, 2009;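 active = fluorescence in ABCG2-expressing cells above the plate's control-well mean plus 3 SD, cut at about 15 in these data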;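 note: median cell fluorescence with compound minus that of DMSO-treated control cells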
CCRF autofluor = compound autofluorescence in ABCB1-expressing CCRF-Adr cells, confirmation, artefact control for ABC transporter inhibitor project, cell-based, 488/530 nm, flow cytometry. shares compounds with ABCG2 inh. compound autofluorescence 488/530 nm; stronger effect = higher value. fluorescence at 6.6 µM. actives 30% (n = 270);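 active = fluorescence beyond the plate control mean plus 3 SD, with a fluorescence-to-maximum score over 2, cut at about 25 in these data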
Starred values were filed as active, the others as inactive; . = no result given; [ ] = dose if it differs, or a comment.

SMILES | MEKK3 PB1 HTS | ABCB1 inh | ABCG2 inh | MEKK2mut PB1 HTS | MEKK2 WT-MEK5 | others
Clc1nc(N2CCOCC2)ncc1Br | 91 | . | . | 2 | -4.0*
CN(C)c1ccc(NC(=O)CN2CCC(NC(=O)C3CCCCC3)CC2)cc1 | 103 | . | . | 30* | 137*
N#CC(C#N)=C1C=C2C=C(N3CCCCC3)CCC2CC1 (configuration not stated) | 100 | 170* | 51 | -6 | 86 | ABCB1 confirm=62*;ABCG2 single pt=62*;IgMXP3 fluor=17*;CCRF autofluor=67*
Cc1ccc(NC(=O)C2CCCN2C(=O)OCc2ccccc2)c(O)c1 (configuration not stated) | 97 | . | . | 0 | 98
Cc1ccccc1N1CCN(C2CCCN(C(=O)c3cnsn3)C2)CC1 (configuration not stated) | 77*[inhibitor] | . | . | -13 | 65*[inhibitor]
COc1cccc(C2C(C(=O)Nc3nc4ccccc4s3)=C(C)NC3=C2C(=O)CC(C)(C)C3)c1OC (configuration not stated) | 99 | 45* | 6 | 1 | 98 | ABCB1 confirm=59*;ABCG2 single pt=12;IgMXP3 fluor=29*;CCRF autofluor=4.3
O=C(O)CCCCCNC(=O)C(=O)C1C(=O)Nc2ccccc21 (configuration not stated) | 101 | . | . | 2 | 100
COc1ccc(OCC(=O)Nc2ccccc2C(=O)N2CCOCC2)cc1 | 101 | 60* | 0 | 4 | 102 | ABCB1 confirm=1;ABCG2 single pt=4;IgMXP3 fluor=0.36;CCRF autofluor=-1.2
CCCCN(CC)c1nc(N)c2c(N)nc(OCC)cc2c1C#N | 102 | 4 | 78 | -2 | 99 | ABCB1 confirm=9;ABCG2 single pt=33;IgMXP3 fluor=-0.14;CCRF autofluor=-2.6
Cc1ccc(N(CCCCN2C(=O)c3ccccc3C2=O)C(=O)c2ccc(Cl)s2)cc1 | 104 | 7 | 67 | 10 | 120 | ABCB1 confirm=11;ABCG2 single pt=21;IgMXP3 fluor=-2.2;CCRF autofluor=-4.6
CN(C(=O)c1c(Br)cnn1C)C12CC3CC(CC(C3)C1)C2 | 144* | 0 | 0 | 0 | 109
COc1ccc(S(=O)(=O)c2cnc3ccc(OC)cc3c2N2CCC3(CC2)OCCO3)cc1 | 100 | 19 | 92* | 0 | 95 | ABCB1 confirm=25;ABCG2 single pt=22;IgMXP3 fluor=6.8;CCRF autofluor=9.1
O=C(Nc1ccc(N2CCCCC2)cc1)c1cccnc1Cl | 108 | 0 | 1 | 5 | 111
Cn1ncc([N+](=O)[O-])c1C(=O)NC1CCCCC1 | 97 | . | . | 0 | 99
CSc1ncccc1C(=O)N1CCN(S(=O)(=O)c2ccc(F)cc2)CC1 | 106 | . | . | 7 | 106
CCOC(=O)C1C(=O)C=C(/C=C/c2ccc(N(C)C)cc2)CC1c1ccccc1 (configuration not stated) | 129 | 0 | 16 | 51* | 42*
Cc1ccc(C(=O)NCc2cccnc2)cc1S(=O)(=O)N1CCCCCC1 | 101 | . | . | 6 | 104
COc1ccc(C(=O)c2cc([N+](=O)[O-])ccc2N2CCN(C)CC2)cc1 | 90 | 0 | 2 | -6 | 98
O=C(Nc1nc2ccccc2[nH]1)c1cccc(F)c1 | 103 | . | . | 5 | 107
CCC(=O)C1CCCN(C(=O)CCc2nnc(C3(c4ccc(Cl)cc4)CCC3)o2)C1 (configuration not stated) | 95 | . | . | 6 | 101
CCOC(=O)C1=C(CNCc2ccc(C)cc2)NC(=O)NC1c1cc(C)ccc1C (configuration not stated) | 98 | 40 | 25 | 1 | 102 | ABCB1 confirm=15;ABCG2 single pt=13;IgMXP3 fluor=-1.8;CCRF autofluor=-4.6
Cc1ccc(NC(=O)c2sc3ncn(CC(=O)N4CCOCC4)c(=O)c3c2C)c(Br)c1 | 97 | . | . | -1 | 95
CC(=O)c1c(C)[nH]c(C(=O)Nc2ccccn2)c1C | 95 | . | . | -6 | 97
CCOC(=O)C1CCN(Cc2cc(=O)oc3c(C)c(C)ccc23)CC1 | 94 | . | . | -5 | 97
COC(=O)c1cc(NC(=O)c2cccc(Cl)c2)c(=O)oc1/C=C/Nc1cc(C)cc(C)c1 | 68*[inhibitor] | 138* | 135* | 558* | . | ABCB1 confirm=0;ABCG2 single pt=-183;IgMXP3 fluor=503*;CCRF autofluor=612*
SMILES | MEKK3 PB1 HTS | ABCB1 inh | ABCG2 inh | MEKK2mut PB1 HTS | MEKK2 WT-MEK5 | others
COc1ccc(CN(C)C(=O)c2oc3ccccc3c2CSC)cc1F | 107 | . | . | 9 | 108
COc1ccccc1OCCOc1ccc(C(=O)c2ccccc2)cc1 | 118 | 5 | 87* | -1 | 101 | ABCB1 confirm=-11;ABCG2 single pt=31;IgMXP3 fluor=52*;CCRF autofluor=82*
CCOc1ccc(N2C(=O)C3ON(c4ccccc4)C(c4cccs4)C3C2=O)cc1 (configuration not stated) | 104 | 95* | 29 | -4 | 96 | ABCB1 confirm=1;ABCG2 single pt=23;IgMXP3 fluor=-1.2;CCRF autofluor=-0.79
CCN(CC)C1=CC2=CC(=C(C#N)C#N)CCC2CC1 (configuration not stated) | 93 | 84* | 43 | -6 | 90 | ABCB1 confirm=24;ABCG2 single pt=74*;IgMXP3 fluor=19*;CCRF autofluor=40*
CCCN(CCC)c1ccc(/C=C/c2ccc3cc(OCC)ccc3n2)cc1 | 86 | . | . | 51* | .
CCOC(=O)c1c(-c2ccc(C)cc2)csc1NC(=O)/C(C#N)=C/c1ccc(O)c(OC)c1 | 101 | 117* | 132* | 5 | 94 | ABCB1 confirm=1;ABCG2 single pt=21;IgMXP3 fluor=80*;CCRF autofluor=222*
CCOc1nc(NCCO)nc(Nc2ccc([N+](=O)[O-])cc2)n1 | 111 | 2 | 68 | 0 | 106 | ABCB1 confirm=-1;ABCG2 single pt=34;IgMXP3 fluor=-1.4;CCRF autofluor=-0.59
O=[N+]([O-])c1ccc(N/N=C\c2ccccc2OCc2ccccc2)cc1 | 96 | 0 | 13 | 9 | 9.0*
CCN1CCc2c(sc(NC(=O)Nc3ccc(Cl)c(Cl)c3)c2C(N)=O)C1 | 111 | 39 | 136* | 2 | 127
NS(=O)(=O)c1ccc(CCNC(=S)NC2CCCC2)cc1 | 95 | 1 | 1 | -15 | -10*
Cc1c(/C=N/NC(=O)c2cccnc2)c2ccccc2n1Cc1ccccc1 | 105 | 2 | 9 | 110* | 62*[inhibitor]
O=C(CC1C(=O)NCCN1Cc1ccccn1)NCCc1ccccc1F (configuration not stated) | 109 | . | . | 12 | 115
O=C(C1CCN(c2nnc(-n3cccc3)s2)CC1)N1CCN(Cc2ccc3c(c2)OCO3)CC1 | 104 | 1 | 2 | 4 | 108
Cc1nnc(SCC(=O)N2CCc3ccccc32)s1 | 102 | 43* | 5 | 5 | 102
